Data set [1] concerns the target T1, Cyclic GMP-AMP synthase (Homo sapiens, UniProt Q8N884). The data set is described as follows: Inhibition of cGAS in human THP1 cells assessed as reduction in salmon sperm dsDNA-induced IFN-beta expression preincubated for 1 hr followed by dsDNA stimulation for 12 hrs by luciferase reporter gene assay. In kind it is cell-based. A general note: In a reporter assay the amount or activity of a reporter protein is the signal.

In a further data set the test system is THP-1. The data set is described as follows: Cytotoxicity against human THP1 cells assessed as reduction in cell viability by CellTiterGlo assay. In kind it is cell-based. Background: ATP-based viability assays read luminescence as a measure of living cells.
The target in data set [2] is T1, Cyclic GMP-AMP synthase. The experiment in a line: Inhibition of human cGAS (2 to 522 residues) expressed in Sf9 insect cells assessed as reduction in cGAMP level using ISD DNA as substrate in presence of ATP and GTP incubated for 1 hr followed by Cy5-labeled cGAMP addition measured after 1 hr by fluorescence polarization assay. The procedure, abridged:
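Enzyme reaction uses 100 nM cGAS, 100 nM ISD DNA, 1 mM ATP and 0.3 mM GTP in Hepes/NaCl/Tween-20/MgCl2 buffer, pH 7.5, with compounds. Run 1 h at room temperature, then stopped with 50 mM EDTA. Fluorescence polarization read with 620 nm excitation.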

Usually pIC50 stands for −log10 of the IC50, conventionally taken in molar units.

pIC50: −log10 of the molar value. Calls of active or inactive are those of the source. The calls are words filed in the database; no cut-off is given here.

T1 sequence (Q8N884 whole entry): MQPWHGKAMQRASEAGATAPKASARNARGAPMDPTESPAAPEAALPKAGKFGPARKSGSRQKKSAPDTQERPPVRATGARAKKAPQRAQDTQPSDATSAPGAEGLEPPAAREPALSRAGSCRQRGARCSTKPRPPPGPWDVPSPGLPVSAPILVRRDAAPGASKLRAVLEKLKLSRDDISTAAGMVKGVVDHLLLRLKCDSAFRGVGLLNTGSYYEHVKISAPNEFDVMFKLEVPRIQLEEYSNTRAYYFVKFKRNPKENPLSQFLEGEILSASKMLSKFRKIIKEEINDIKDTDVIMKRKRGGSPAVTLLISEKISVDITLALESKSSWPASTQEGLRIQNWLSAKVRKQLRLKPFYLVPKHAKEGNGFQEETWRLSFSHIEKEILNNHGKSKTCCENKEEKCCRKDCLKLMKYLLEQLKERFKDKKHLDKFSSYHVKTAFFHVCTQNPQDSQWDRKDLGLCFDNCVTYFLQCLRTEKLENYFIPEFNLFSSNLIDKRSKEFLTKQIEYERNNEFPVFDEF

Regarding `C[C@@H](CO)NC(=O)c1cnn2c(O)cc(-c3ccccc3)nc12`, at Cyclic GMP-AMP synthase [1], the inhibition result was “inactive”. Besides, the Activity entry in the data set with THP-1 was “Non-Toxic”.
Take `O=C(NCCCNc1nc(Nc2cccc(NC(=O)N3CCCC3)c2)ncc1I)c1cccs1` [BX-795]: the Activity entry in the data set on THP-1 is listed as “Non-Toxic”.
As to `O=C(NCCO)c1cnn2c(O)cc(-c3ccccc3)nc12`, the inhibition result on Cyclic GMP-AMP synthase [1] was “inactive”. In addition, the Activity result in the data set on THP-1 is on record as “Non-Toxic”.
`O=C(O)CNC(=O)c1cnn2c(O)cc(-c3ccccc3)nc12`: on Cyclic GMP-AMP synthase [1], the inhibition result is “inactive”. Besides, in the data set with THP-1, the Activity result is “Non-Toxic”.
Take `O=C(N[C@H]1CCCC[C@H]1C(=O)O)c1cnn2c(O)cc(-c3ccccc3)nc12`: in the data set on THP-1, the Activity result is “Non-Toxic”.
Take `Oc1cc(-c2ccccc2)nc2nnnn12`: the pIC50 on Cyclic GMP-AMP synthase [2] is 4.11.

Source of the values: ChEMBL document CHEMBL4028860 (PLoS One, 2017).
